procasp7 counter – activates human procaspase-7, counter-screen for procaspase-3 activators; P55210; recombinant procaspase-7, Ac-DEVD-pNA absorbance 405 nm; D23A/D198A/D206A triple mutant, cannot self-cleave; scale: DMSO 0, 5 µM enzyme 100; activation, % at 8.5 µM; actives 0.093% (n = 330,000);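 active means percent activation above the screen-wide mean plus 3 SD, cut at about 25% in these data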
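signal = Epi-absorbance of released pNA at 405 nm, two timepoints | assay system = Uncleavable procaspase-7 mutant enzyme | reagent = Ac-DEVD-pNA substrate, 400 µM as added | times = 1 h enzyme–compound preincubation and 2 h substrate reaction, both 25 °C | benchmarks = low DMSO alone, high DMSO plus 5 µM PC-7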
proCasp3 act – activates human procaspase-3. activation, % at 8.5 µM. actives 0.11% (n = 330,000). recombinant procaspase-3 D3A, Ac-DEVD-pNA absorbance 405 nm;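 active means activation above the mean of all tested compounds plus 3 SD, cut at about 21% in these data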;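 further: 0% = DMSO alone and 100% = DMSO wells spiked with extra 5 µM PC-3 D3A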
Target sequence (P42574 whole entry D9A/D28A/D175A): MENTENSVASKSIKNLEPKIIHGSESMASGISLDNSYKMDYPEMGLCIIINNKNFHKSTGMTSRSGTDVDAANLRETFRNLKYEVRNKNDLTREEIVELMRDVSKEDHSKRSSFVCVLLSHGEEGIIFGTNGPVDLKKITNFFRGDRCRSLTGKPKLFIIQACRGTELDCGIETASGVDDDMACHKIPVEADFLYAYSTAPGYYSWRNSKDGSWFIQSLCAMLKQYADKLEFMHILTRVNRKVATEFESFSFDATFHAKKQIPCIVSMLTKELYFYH
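material = Procaspase-3 D3A mutant | probe or stimulus = Ac-DEVD-pNA | compound = single dose, 8.5 µM nominal compound, 0.8% DMSO | timing = 1 h preincubation, 2 h reaction | measured by = 405 nm absorbance of p-nitroaniline, reads at 0 and 120 min | benchmarks = DMSO-only low control, 5 µM PC-3 D3A high control | repeats = singlicate, each compound tested once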
PREPL inh – inhibitors of human prolyl oligopeptidase-like enzyme PREPL | Q4J6C6 | recombinant PREPL, fluorescence polarization activity-based probe | inhibition, % at 5.96 µM | actives 0.68% (n = 320,000) | AID 2751; in the data active means inhibition above about 43%;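 further: 0% = enzyme with DMSO and 100% = wells lacking enzyme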
LYPLA1 counter – counter-screen for PME1 inhibitors: inhibitors of human LYPLA1 | O75608 | recombinant LYPLA1, FP-Rh probe fluorescence polarization | inhibition, % at 5.9 µM | actives 0.16% (n = 320,000);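 active means inhibition above the mean of all tested compounds plus 3 SD, set per campaign, cut at about 14% in these data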;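 further: inhibitors block serine hydrolase probe labeling of LYPLA1 so polarization falls; 0% = enzyme with DMSO and 100% = wells lacking LYPLA1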
Target sequence (O75608 whole entry, looked up): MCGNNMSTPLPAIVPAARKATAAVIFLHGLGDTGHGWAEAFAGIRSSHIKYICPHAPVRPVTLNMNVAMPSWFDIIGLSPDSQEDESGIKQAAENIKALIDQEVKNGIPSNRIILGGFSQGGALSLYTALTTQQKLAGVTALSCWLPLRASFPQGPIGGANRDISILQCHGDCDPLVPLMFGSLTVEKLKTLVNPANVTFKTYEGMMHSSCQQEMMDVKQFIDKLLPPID
LYPLA2 counter – blocks human lysophospholipase 2, a PME1 counter-screen | O95372 | recombinant LYPLA2, FP-Rh probe fluorescence polarization | inhibition, % at 5.9 µM | actives 0.38% (n = 320,000);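 active means inhibition above the screen-wide mean plus 3 SD, limit set per campaign, cut at about 26% in these data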;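 further: 0% = LYPLA2 with DMSO and 100% = wells lacking LYPLA2 enzyme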
LYPLA2 confirm – LYPLA2 (human) inhibition, confirmation counter-screen. inhibition, % at 5.9 µM. shares compounds with LYPLA2 counter. recombinant LYPLA2, FP-Rh probe fluorescence polarization. actives 72% (n = 1,100);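 active means mean inhibition across replicates above the hit cutoff set in the primary screen, cut at about 26% in these data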;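 further: blocked labeling of the enzyme by serine hydrolase FP-Rh probe lowers polarization; 0% = enzyme with DMSO and 100% = wells lacking LYPLA2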
LYPLA2 gel ABPP – LYPLA2 (human) inhibition, late stage results; rhLYPLA2 in mouse brain proteome, gel ABPP FP-Rh; inhibition, % at 20 µM; shares compounds with LYPLA2 counter; actives 30% (n = 150);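 active means inhibition of LYPLA2 enzyme probe labeling above about 50%, limit read from the data; inactive means inhibition below that limit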;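 further: loss of FP-Rh probe labeling of the LYPLA2 gel band measured as band density; 0% = DMSO only control band and 100% = blank gel background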
Numbers without * were called inactive; nt = no result given. Hits are enriched below; roughly 1% of the tested compounds scored in any of these assays.

SMILES	procasp7 counter	proCasp3 act	PREPL inh	LYPLA1 counter	LYPLA2 counter	LYPLA2 confirm	others
COc1ccc(CCNCc2ccc(OCc3ccccc3)cc2)cc1	5	4	-37	1	32*	30*
COc1ccc(C(=O)OCC(=O)c2c(N)n(C)c(=O)n(C)c2=O)cc1OC	5	0	3	1	3	nt
COc1ccc(Oc2ncccc2[N+](=O)[O-])cc1	2	-11	-1	0	-2	nt
COc1ccc(CCNC(=O)c2ccc(NC(=O)CC3SC(N4CCCC4)=NC3=O)cc2)cc1 (stereo not given)	5	3	18	0	52*	58*	LYPLA2 gel ABPP=25
COc1cccc(OCC(O)CN2CCN(CCN3C(=O)c4cccc5cccc(c45)C3=O)CC2)c1 (stereo not given)	2	11	7	3	32*	34*
CCNC(=O)c1ccc(NC(=O)CC2SC(N3CCCCC3)=NC2=O)cc1 (stereo not given)	-2	3	23	-3	0	nt
CC(=O)Nc1cccc(C(=O)OCC(=O)c2ccc(S(=O)(=O)N3CCCCC3)cc2)c1	8	-10	5	8	66*	62*
Cc1ccc(N/C=C(\C#N)c2ccc(OCCCF)cc2)cc1	1	4	6	-2	65*	75*	LYPLA2 gel ABPP=52*
O=C(CCCN1CCC(O)(c2cccc(C(F)(F)F)c2)CC1)c1ccc(F)cc1	-1	3	-5	0	72*	68*
CCCCCCSc1cc(-c2nc3cnccn3c2NCCCC)ccc1OC	-1	-7	18	nt	nt	nt
COc1ccc(CCN(Cc2nc3ccccc3c(=O)[nH]2)C(=O)c2ccco2)cc1OC	2	-1	0	-3	-2	nt
Cc1cc(NC(=O)c2ccc([N+](=O)[O-])cc2)n(C)n1	6	7	5	-1	-4	nt
CC(=O)c1ccc(N2CCN(c3ccc(S(=O)(=O)N4CCN(C)CC4)cn3)CC2)cc1	-8	-4	11	0	27*	35*
COc1cccc(-c2cc(C(=O)Nc3c(C)nn(Cc4ccccc4)c3C)no2)c1	6	-1	12	8	56*	45*
CCn1cc(C(=O)OCC(=O)Nc2ccc(S(=O)(=O)N3CCCC3)cc2)c(=O)c2ccc(C)nc21	14	11	0	-1	-5	nt
CCOC(=O)C1CCN(C(=O)c2ccc(CNS(=O)(=O)c3ccc(OC)cc3)cc2)CC1	7	5	-4	-2	26*	25
O=C(O)c1ccccc1SCc1cn2cc(Cl)ccc2n1	-8	4	-10	2	32*	2
O=C(NC1CCCCC1)C1CCCN1S(=O)(=O)c1cccc2nsnc12 (stereo not given)	-1	-1	7	-5	0	nt
CCCCCCCCNC(C)C(O)c1ccc(SC(C)C)cc1 (stereo not given)	6	-1	-11	2	40*	46*
CCNC(=O)Nn1c(C)nnc1C	-5	-6	11	2	-2	nt
Cc1ccc2nc3c(cc(C(=O)NCCN4CCOCC4)c(=N)n3CCCN3CCOCC3)c(=O)n2c1	-11	-18	17	-4	-4	nt
COc1cccc(NC(=O)CN2C(=O)COc3ccc(S(=O)(=O)N4CCOCC4)cc32)c1	9	3	-1	-1	38*	35*
COc1cccc(NC(=S)NNC(=O)Cn2nc(C(F)F)cc2C(F)F)c1	2	-1	-3	-3	1	nt
COc1cccc(-c2ccc(NC(=O)C3CCCN(Cc4cnc(N(C)C)s4)C3)cc2)c1 (stereo not given)	-1	-3	10	-2	28*	-1
O=C(CN(Cc1ccc(F)cc1)C(=O)CNS(=O)(=O)c1ccc(F)cc1)NCC1CCCO1 (stereo not given)	11	0	0	1	2	nt
SMILES	procasp7 counter	proCasp3 act	PREPL inh	LYPLA1 counter	LYPLA2 counter	LYPLA2 confirm	others
C=C(C)CN1C(=O)C2(OCCO2)c2ccccc21	-6	1	17	1	-5	nt
NC(N)=NCCCC(NC(=O)c1ccccc1)C(=O)Nc1ccc([N+](=O)[O-])cc1 (stereo not given)	0	6	9	-2	1	nt
Cn1c(=O)oc2cc(S(=O)(=O)N3CCC(C(=O)N4CCN(c5ccc(F)cc5)CC4)CC3)ccc21	4	0	6	-2	44*	39*
C#CCOCCOCCOCCNc1nc(N2CCN(C(=O)CCCCCCCCCCNC(=O)[C@H](CCCCN)n3cc(CCO)nn3)CC2)nc(N2CCN(C(=O)CCCCCCCCCCNC(=O)[C@H](CCCCN)n3cc(CCCC(=O)O)nn3)CC2)n1	-5	-4	28	2	3	nt
Cc1c(CNC2CCCC(C)C2C)c(C(=O)O)c(C)n1Cc1ccccc1 (stereo not given)	4	15	9	0	4	nt
CCc1nnc(NS(=O)(=O)c2ccc(NC(=S)NC(=O)/C=C/c3ccc([N+](=O)[O-])cc3)cc2)s1	-12	-12	-2	1	67*	77*	LYPLA2 gel ABPP=37
CC(=O)c1ccc(N2CCN(C(=O)c3cc4c(s3)CCCC4)CC2)cc1	3	10	42	3	44*	54*	LYPLA2 gel ABPP=28
COc1ccc(Nc2oc(-c3ccc(F)cc3)nc2C#N)cc1	5	1	8	6	2	nt
Cc1ccc(OCCNC(=O)c2ccc(NC(=O)CC3SC(N4CCCC4)=NC3=O)cc2)cc1 (stereo not given)	-1	-6	-27	0	45*	40*
COc1cccc(COc2ccc3c(C)c(Cc4ccccc4)c(=O)oc3c2)c1	8	11	-6	0	8	nt
COc1cccc(NC(=O)CN2C(=O)COc3ccc(Cl)cc32)c1	-10	0	-1	2	45*	46*
Cc1nn(C)c(C)c1CN(C)C(=O)c1cc2n(n1)C(C(F)(F)F)CC(c1cccs1)N2 (stereo not given)	4	8	24	-1	26*	10
Cc1cccc(NC(=O)Cn2c([N+](=O)[O-])cnc2C)c1C	1	-7	6	7	31*	32*
Cc1ncc([N+](=O)[O-])n1CC(=O)Nc1ccc(Br)cc1	-2	1	6	3	46*	38*
Cc1ccc(S(=O)(=O)N2CCOC23CCN(C(=O)c2cc(Cl)ccc2Cl)CC3)cc1	-2	0	7	-2	-1	nt
CCC1=NC(c2ccc(Br)cc2)N(O)C1(C)C (stereo not given)	4	6	14	-1	2	nt
Cc1ccc(-n2c(C)cc(C(=O)COc3cccnc3[N+](=O)[O-])c2C)cc1	-31	-28	7	0	31*	21
O=C(Nc1ccccc1)C1CCCN1C(=O)Nc1ccccc1[N+](=O)[O-] (stereo not given)	15	2	8	2	4	nt
